Results published in ChEMBL document CHEMBL1649418, “Pyrimidine derivatives as potent and selective A3 adenosine receptor antagonists” (J Med Chem, 2011).

Columns and labels:
Assay type in all cases: cell-based
[1] = target: T1, Adenosine receptor A1 (Homo sapiens, UniProt P30542); assay: Displacement of [3H]DPCPX from human adenosine A1 receptor expressed in CHO cells by liquid scintillation counting
T1 sequence (P30542 whole entry): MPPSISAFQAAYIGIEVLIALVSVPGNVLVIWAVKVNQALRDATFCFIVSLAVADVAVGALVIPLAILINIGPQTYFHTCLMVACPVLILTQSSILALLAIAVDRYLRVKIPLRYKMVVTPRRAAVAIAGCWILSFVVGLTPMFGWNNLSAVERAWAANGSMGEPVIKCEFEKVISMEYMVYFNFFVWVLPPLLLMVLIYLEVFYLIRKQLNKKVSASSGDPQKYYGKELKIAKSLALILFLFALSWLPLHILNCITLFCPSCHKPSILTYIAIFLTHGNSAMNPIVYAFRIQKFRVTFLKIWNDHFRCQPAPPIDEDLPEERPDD
How it was run: (§1)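 Transfected CHO cell membranes (15 μg) were incubated with [3H]DPCPX at 25 °C for 60 min, with six test concentrations from 0.1 nM to 1 μM. Nonspecific binding was defined with 10 μM R-PIA. Filters were washed four times with ice-cold buffer before scintillation counting. Ki (Cheng–Prusoff) is mean ± SEM, n=3; % displacement at 0.1 μM is n=2.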

[2] = target: T2, Adenosine receptor A3 (Homo sapiens, UniProt P0DMS8); assay: Displacement of [3H]NECA from human adenosine A3 receptor expressed in human HeLa cells by liquid scintillation counting; conditions: read-out: Ki
T2 sequence (P0DMS8 whole entry): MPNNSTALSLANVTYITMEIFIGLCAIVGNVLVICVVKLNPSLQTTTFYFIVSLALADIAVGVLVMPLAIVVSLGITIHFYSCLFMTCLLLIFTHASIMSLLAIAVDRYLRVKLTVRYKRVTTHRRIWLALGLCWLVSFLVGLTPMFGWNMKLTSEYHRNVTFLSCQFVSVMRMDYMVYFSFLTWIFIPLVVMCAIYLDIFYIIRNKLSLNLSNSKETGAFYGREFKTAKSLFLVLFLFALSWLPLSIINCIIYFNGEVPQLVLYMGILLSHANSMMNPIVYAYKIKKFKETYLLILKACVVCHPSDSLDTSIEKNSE
How it was run: (§2)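 HeLa membranes (90 μg) carrying hA3AR were incubated with [3H]NECA (30 nM) at 25 °C for 180 min, with six concentrations from 0.1 nM to 1 μM. Nonspecific binding was defined with 100 μM R-PIA. Filters were washed six times and counted by scintillation.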

[3] = target: T3, Adenosine receptor A2b (Homo sapiens) (UniProt P29275); assay: Displacement of [3H]DPCPX from human adenosine A2B receptor expressed in HEK293 cells at 0.1 uM by liquid scintillation counting
T3 sequence (whole entry): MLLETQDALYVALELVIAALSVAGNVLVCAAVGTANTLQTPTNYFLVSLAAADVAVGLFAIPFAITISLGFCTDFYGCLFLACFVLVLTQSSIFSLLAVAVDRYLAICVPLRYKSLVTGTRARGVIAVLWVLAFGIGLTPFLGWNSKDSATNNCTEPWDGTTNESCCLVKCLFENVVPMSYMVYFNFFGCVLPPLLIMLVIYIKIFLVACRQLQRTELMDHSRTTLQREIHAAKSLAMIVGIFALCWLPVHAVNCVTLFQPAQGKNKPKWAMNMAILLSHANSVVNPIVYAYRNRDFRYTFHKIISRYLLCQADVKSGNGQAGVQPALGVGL
How it was run: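 HEK-293 membranes (18 μg) were incubated with [3H]DPCPX (35 nM) at 25 °C for 30 min, with six concentrations from 0.1 nM to 1 μM. Nonspecific binding was defined with 400 μM NECA. Filters were washed six times with ice-cold buffer and counted by scintillation. Ki (Cheng–Prusoff) is mean ± SEM, n=3; % displacement at 0.1 μM is n=2.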

[4] = target: T4, Adenosine receptor A2a (Homo sapiens, UniProt P29274); assay: Displacement of [3H][…] from human adenosine A2A receptor expressed in human HeLa cells at 0.1 uM by liquid scintillation counting
How it was run: (§3)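 Nonspecific binding was defined with 50 μM NECA. Filters were washed four times with ice-cold buffer, then counted by scintillation. Ki (Cheng–Prusoff) is mean ± SEM, n=3; % displacement at 0.1 μM is n=2.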

[5] = target: T4, Adenosine receptor A2a; assay: Displacement of [3H][…] from human adenosine A2A receptor expressed in human HeLa cells by liquid scintillation counting; how it was run: as §3
[6] = target: T5, Adenosine receptor A3 (Homo sapiens) (UniProt P0DMS8); assay: Displacement of [3H]NECA from human adenosine A3 receptor expressed in human HeLa cells at 0.1 uM by liquid scintillation counting
T5 sequence (whole entry): T2 sequence (P0DMS8 whole entry)
How it was run: as §2, with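 “scintillation. Ki (Cheng–Prusoff) is mean ± SEM, n=3; % displacement at 0.1 μM is n=2.” for “scintillation.”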

[7] = target: T6, Adenosine receptor A1 (Homo sapiens) (UniProt P30542); assay: Displacement of [3H]DPCPX from human adenosine A1 receptor expressed in CHO cells at 0.1 uM by liquid scintillation counting; how it was run: as §1
T6 sequence (whole entry): T1 sequence (P30542 whole entry)

T4 sequence (P29274 whole entry): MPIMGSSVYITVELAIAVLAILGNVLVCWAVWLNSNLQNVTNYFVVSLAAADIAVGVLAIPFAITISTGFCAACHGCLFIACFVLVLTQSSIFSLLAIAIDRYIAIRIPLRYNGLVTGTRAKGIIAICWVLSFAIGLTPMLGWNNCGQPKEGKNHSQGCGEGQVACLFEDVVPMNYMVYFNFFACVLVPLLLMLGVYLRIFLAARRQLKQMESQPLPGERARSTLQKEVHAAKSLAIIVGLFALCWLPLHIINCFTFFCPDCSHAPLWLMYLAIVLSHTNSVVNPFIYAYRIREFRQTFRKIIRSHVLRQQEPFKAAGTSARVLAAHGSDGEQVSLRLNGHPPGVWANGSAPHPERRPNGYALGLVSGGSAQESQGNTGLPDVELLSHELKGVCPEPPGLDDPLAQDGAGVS

Row | SMILES | Ki [1] [nM] | Ki [2] [nM] | inhibition [3] [%] | inhibition [4] [%] | Ki [5] [nM] | inhibition [6] [%] | inhibition [7] [%]
1 | CCCC(=O)Nc1cc(-c2ccccc2OC)nc(-c2ccccc2OC)n1 | 41.3 | 110 | 3 | 14 | – | – | –
2 | CC(=O)Nc1cc(-c2ccccc2)nc(-c2ccccc2)n1 | 31.2 | 12.1 | 19 | – | 255 | – | –
3 | CCCC(=O)Nc1cc(-c2ccccc2F)nc(-c2ccccc2F)n1 | 18.7 | 135 | 9 | – | 142 | – | –
4 | CCCC(=O)Nc1cc(-c2ccccc2)nc(-c2ccccc2)n1 | 19.5 | 171 | 1 | – | 103 | – | –
5 | CCCC(=O)Nc1cc(-c2ccc3c(c2)OCO3)nc(-c2ccc3c(c2)OCO3)n1 | 9.7 | 59 | 16 | 22 | – | – | –
6 | CCCC(=O)Nc1nc(-c2ccc(C(F)(F)F)cc2)cc(-c2ccc(C(F)(F)F)cc2)n1 | – | – | 13 | 2 | – | 2 | 1
7 | CC(=O)Nc1cc(-c2ccccc2F)nc(-c2ccccc2F)n1 | – | 18.1 | 21 | – | 73.8 | – | 17
8 | CCCC(=O)Nc1cc(-c2ccc(C(F)(F)F)cc2)nc(-c2ccc(C(F)(F)F)cc2)n1 | – | – | 6 | 1 | – | 12 | 3
9 | CC(=O)Nc1cc(-c2cccs2)nc(-c2cccs2)n1 | – | 8 | 23 | – | 24.6 | – | 19
10 | CCCC(=O)Nc1cc(-c2ccsc2)nc(-c2ccsc2)n1 | 65.1 | – | 21 | 23 | – | 11 | –
11 | CCC(=O)Nc1cc(-c2ccc(C(F)(F)F)cc2)nc(-c2ccc(C(F)(F)F)cc2)n1 | – | – | 8 | 17 | – | 12 | 3
12 | CCCC(=O)Nc1nc(/C=C/c2ccccc2)cc(/C=C/c2ccccc2)n1 | – | – | 2 | 3 | – | 12 | 1
13 | CCCC(=O)Nc1nc(-c2ccc3c(c2)OCO3)cc(-c2ccc3c(c2)OCO3)n1 | 678 | 751 | 1 | 8 | – | – | –
14 | CCC(=O)Nc1cc(-c2ccccc2OC)nc(-c2ccccc2OC)n1 | 113 | 23.2 | 7 | 22 | – | – | –
15 | CCC(=O)Nc1nc(-c2ccc(C(F)(F)F)cc2)cc(-c2ccc(C(F)(F)F)cc2)n1 | – | – | 9 | 12 | – | 2 | 2
16 | CCCC(=O)Nc1cc(/C=C/c2ccccc2)nc(/C=C/c2ccccc2)n1 | – | – | 8 | 1 | – | 25 | 1
17 | CCC(=O)Nc1cc(-c2ccc(C)cc2)nc(-c2ccc(C)cc2)n1 | 36.9 | 18.3 | 2 | 1 | – | – | –
18 | CC(=O)Nc1cc(-c2ccc(F)cc2)nc(-c2ccc(F)cc2)n1 | – | 16.7 | 1 | – | 1330 | – | 15
19 | COc1ccc(-c2cc(-c3ccc(OC)cc3OC)nc(NC(C)=O)n2)c(OC)c1 | – | – | 1 | 2 | – | 9 | 1
20 | CC(=O)Nc1nc(/C=C/c2ccccc2)cc(/C=C/c2ccccc2)n1 | – | – | 1 | 15 | – | 4 | 1

Further lines, results first:

Row | Ki [1] [nM] | Ki [2] [nM] | inhibition [3] [%] | inhibition [4] [%] | Ki [5] [nM] | inhibition [6] [%] | inhibition [7] [%] | SMILES
21 | 535 | 127 | 1 | 16 | – | – | – | CCC(=O)Nc1nc(-c2ccc3c(c2)OCO3)cc(-c2ccc3c(c2)OCO3)n1
22 | – | 20.2 | 16 | – | 39.8 | – | 13 | CC(=O)Nc1cc(-c2ccsc2)nc(-c2ccsc2)n1
23 | – | – | 1 | 1 | – | 1 | 1 | CC(=O)Nc1nc(-c2ccoc2)cc(-c2ccoc2)n1
24 | – | – | 2 | 1 | – | 14 | 1 | CSc1ccc(-c2cc(-c3ccc(SC)cc3)nc(NC(C)=O)n2)cc1
25 | – | – | 2 | 7 | – | 3 | 3 | CCCC(=O)Nc1nc(-c2ccc(SC)cc2)cc(-c2ccc(SC)cc2)n1
26 | – | – | 1 | 2 | – | 1 | 2 | CC(=O)Nc1nc(-c2ccsc2)cc(-c2ccsc2)n1
27 | – | – | 1 | 3 | – | 22 | 14 | CCC(=O)Nc1nc(-c2ccc(F)cc2)cc(-c2ccc(F)cc2)n1
28 | – | – | 1 | 7 | – | 20 | 1 | COc1ccc(-c2cc(-c3ccc(OC)cc3)nc(NC(C)=O)n2)cc1
29 | – | – | 1 | 2 | – | 8 | 2 | CC(=O)Nc1nc(-c2ccc(F)cc2)cc(-c2ccc(F)cc2)n1
30 | 3760 | 131 | 10 | 2 | – | – | – | CCCC(=O)Nc1nc(-c2ccc(C)cc2)cc(-c2ccc(C)cc2)n1
31 | – | – | 2 | 14 | – | 22 | 7 | CCCC(=O)Nc1nc(-c2ccc(C(C)=O)cc2)cc(-c2ccc(C(C)=O)cc2)n1
32 | – | – | 8 | 1 | – | 13 | 2 | CCC(=O)Nc1nc(-c2ccc(OC)cc2)cc(-c2ccc(OC)cc2)n1
33 | – | – | 2 | 11 | – | 14 | 1 | CCC(=O)Nc1nc(-c2ccc(Cl)cc2)cc(-c2ccc(Cl)cc2)n1
34 | – | – | 1 | 10 | – | 2 | 4 | COc1ccccc1-c1cc(-c2ccccc2OC)nc(NC(C)=O)n1
35 | – | – | 15 | 23 | – | 1 | 17 | CCCC(=O)Nc1nc(-c2ccco2)cc(-c2ccco2)n1
36 | – | – | 10 | 12 | – | 15 | 8 | CC(=O)Nc1nc(-c2ccccc2F)cc(-c2ccccc2F)n1
37 | – | – | 3 | 5 | – | 21 | 2 | CC(=O)Nc1nc(-c2cccs2)cc(-c2cccs2)n1
38 | – | – | 1 | 3 | – | 17 | 1 | CCCC(=O)Nc1nc(-c2ccc(Cl)cc2)cc(-c2ccc(Cl)cc2)n1
39 | – | – | 2 | 25 | – | 21 | 24 | CCC(=O)Nc1nc(-c2cccs2)cc(-c2cccs2)n1
40 | – | – | 6 | 11 | – | 13 | 17 | CC(=O)Nc1nc(-c2ccccc2)cc(-c2ccccc2)n1
